Assay results as given in ChEMBL document CHEMBL4145673, “Glucopyranosylbianthrones from the Algerian Asphodelus tenuifolius: Structural Insights and Biological Evaluation on Melanoma Cancer Cells” (J Nat Prod, 2018).
Calls of active or inactive are those of the source. The rule behind the calls is not given here.

Tests used:
A-375 [1] = test: Antiproliferative activity against human A375 cells measured after 48 hrs by MTT assay; format: functional, cell-based
Outline: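 A375 melanoma cells grown in DMEM with 10% FBS, 2 mM L-glutamine, penicillin/streptomycin at 37 °C, 5% CO2, subcultured every 2 days; seeded 1 × 10^4/well in triplicate, exposed 48 h to 5−50 μM (DMSO stock diluted into medium; vehicle control 0.1% v/v DMSO). MTT conversion read-out; IC50 from viability dose−response curves versus DMSO-treated control.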

A-375 [2] = test: Cell cycle arrest in human A375 cells assessed as decrease in accumulation at G1-phase at 20 to 40 uM measured after 48 hrs by propidium iodide staining based flow cytometry; format: functional
Outline: (§1)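 A375 cells exposed 48 h (text gives 20, 30, 40 μM; methods give 10, 20, 40 μM), harvested, washed in cold PBS, stained 30 min at 4 °C in hypotonic PI buffer (0.1% sodium citrate, 0.1% Triton X-100, 25 μg/mL PI, 10 μg/mL RNase A). Flow cytometry for G0/G1, S, G2/M distribution and hypodiploid nuclei; means ± SD, triplicate determinations; two-way ANOVA with Bonferroni.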

A-375 [3] = test: Cell cycle arrest in human A375 cells assessed as increase in accumulation at G2/M-phase at 20 to 40 uM measured after 48 hrs by propidium iodide staining based flow cytometry; format: functional; outline: as §1
A-375 [4] = test: Cell cycle arrest in human A375 cells assessed as decrease in accumulation at S-phase at 20 to 40 uM measured after 48 hrs by propidium iodide staining based flow cytometry; format: functional; outline: as §1
A-375 [5] = test: Cell cycle arrest in human A375 cells measured after 48 hrs by propidium iodide staining based flow cytometry; format: functional; outline: as §1
A-375 [6] = test: Cell cycle arrest in human A375 cells assessed as increase in accumulation at S-phase at 20 to 40 uM measured after 48 hrs by propidium iodide staining based flow cytometry; format: functional; outline: as §1
A-375 [7] = test: Induction of apoptosis in human A375 cells assessed as increase in hypodiploid nuclei at 20 to 40 uM measured after 48 hrs by propidium iodide staining based flow cytometry relative to control; format: functional; outline: as §1

Row | IC50 (A-375 [1]; a-375) [µM] | IC50 (A-375 [1]; Homo sapiens, A-375, 48 h) [µM] | SMILES | Activity (A-375 [1]) | Activity (A-375 [2]) | Activity (A-375 [3]) | Activity (A-375 [4]) | Activity (A-375 [5]) | Activity (A-375 [6]) | Activity (A-375 [7]) [%]
1 |  |  | Cc1cc(O)c2c(c1)[C@](O)(C1O[C@H](CO)[C@@H](O)[C@H](O)[C@H]1O)c1ccc(-c3c(C)cc(O)c4c3C(=O)c3cccc(O)c3C4=O)c(O)c1C2=O (atropisomer P) [listing 1 of 2 here] | Dose-dependent effect | Active | Active | Active | Dose-dependent effect |  | 
2 |  |  | Cc1cc(O)c2c(c1)[C@](O)(C1O[C@H](CO)[C@@H](O)[C@H](O)[C@H]1O)c1ccc(-c3c(C)cc(O)c4c3C(=O)c3cccc(O)c3C4=O)c(O)c1C2=O (single isomer, unassigned; atropisomer M) [listing 1 of 2 here] | Dose-dependent effect | Active |  |  | Dose-dependent effect | Active | 
3 | 23.2 |  | Cc1cc(O)c2c(c1)[C@](O)(C1O[C@H](CO)[C@@H](O)[C@H](O)[C@H]1O)c1ccc(-c3c(C)cc(O)c4c3C(=O)c3cccc(O)c3C4=O)c(O)c1C2=O (atropisomer P) [listing 2 of 2 here] |  |  |  |  |  |  | 12.2
4 |  | 20.6 | Cc1cc(O)c2c(c1)[C@](O)(C1O[C@H](CO)[C@@H](O)[C@H](O)[C@H]1O)c1ccc(-c3c(C)cc(O)c4c3C(=O)c3cccc(O)c3C4=O)c(O)c1C2=O (single isomer, unassigned; atropisomer M) [listing 2 of 2 here] |  |  |  |  |  |  | 13.2
